From ChEMBL document CHEMBL1145896, “5-Substituted-2,4-diamino-6-[2-(phosphonomethoxy)ethoxy]pyrimidines-acyclic nucleoside phosphonate analogues with antiviral activity” (J Med Chem, 2003)

How the values were obtained:
Cytomegalovirus [1] = assay: Antiviral activity against AD169 strain of cytomegalovirus (CMV) in HEL ([…]) cells.; format: functional, organism-based
Outline: (§1)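 Inhibition of virus-induced cytopathicity. HSV-1 and HSV-2 were tested in E6SM cells; VZV and CMV in HEL cells. Confluent monolayers were inoculated with 100 CCID50 of virus. After 1–2 h adsorption, residual virus was removed and compound was added at serial concentrations (400, 200, 100, ... μg/mL). Cytopathicity was scored once untreated infected controls reached complete CPE.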

CCRF-CEM = assay: Cytotoxicity against CEM (human lymphoblastic leukemia) cells in vitro.; format: functional
Cytomegalovirus [2] = assay: Antiviral activity against Davis strain of cytomegalovirus (CMV) in HEL ([…]) cells.; format: functional, organism-based; outline: as §1
[3] = Antiviral activity against G strain of HSV-2 in E6SM cells.; format: functional, cell-based, herpes simplex virus; outline: as §1
[4] = Antiviral activity against vaccinia virus in HEL ([…]) cells.; format: functional, cell-based
[5] = system: Human immunodeficiency virus 1; assay: Antiviral activity against HIV-1 (IIIB) in CEM (human leukemia) cells.; format: functional, organism-based; settings: ccrf-cem
Outline: (§2)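 Human CEM cells (~3 × 10^5 cells/mL) were infected with 100 CCID50 per mL of HIV-1 (IIIB) or HIV-2 (ROD) and seeded into wells containing compound dilutions. After 4 days at 37 °C, syncytium (giant cell) formation was examined microscopically.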

[6] = system: Human immunodeficiency virus 2; assay: Antiviral activity against HIV-2 (ROD) in CEM (human leukemia) cells.; format: functional, organism-based; settings: ccrf-cem; outline: as §2
[7] = Antiviral activity against KOS strain of HSV-1 in E6SM cells.; format: functional, cell-based, herpes simplex virus; outline: as §1
[8] = system: Moloney murine sarcoma virus; assay: Antiviral activity against murine sarcoma virus; format: functional, organism-based
Outline: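 Murine C3H/3T3 embryo fibroblasts were seeded at 5 × 10^5 cells/mL. After 24 h, cells were infected with 80 focus-forming units of MSV (from mouse tumours) for 90–120 min at 37 °C. Medium was then replaced by fresh medium containing varied compound concentrations, and MSV-induced transformation was the read-out.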

Human alphaherpesvirus 3 [9] = assay: Antiviral activity against 07/1 strain of VZV in HEL ([…]) cells.; format: functional, organism-based; outline: as §1
Human alphaherpesvirus 3 [10] = assay: Antiviral activity against OKA strain of VZV in HEL ([…]) cells.; format: functional, organism-based; design: unit not given here; outline: as §1
[11] = Antiviral activity against KOS strain of HSV-1; ND=No data; format: functional, herpes simplex virus
Outline: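 Confluent E6SM cell cultures in 96-well plates were inoculated with 100 CCID50 virus. After 1–2 h adsorption, inoculum was removed and test compound was added at 400, 200, 100, ... µg/mL.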

| Compound | EC50 (Cytomegalovirus [1]) | CC50 (CCRF-CEM) | EC50 (Cytomegalovirus [2]) | EC50 [3] | EC50 [4] | EC50 [5] | EC50 [6] | EC50 [7] | EC50 [8] | EC50 (Human alphaherpesvirus 3 [9]) | EC50 (Human alphaherpesvirus 3 [10]) | EC50 [11] |
| --- | --- | --- | --- | --- | --- | --- | --- | --- | --- | --- | --- | --- |
| Nc1nc(N)c(Cl)c(OCCOCP(=O)(O)O)n1 | > 0.12 uM ml-1 | 300 µM | > 0.6 uM ml-1 | > 1.2 uM ml-1 | > 1.2 uM ml-1 | 0.0031 uM ml-1 | 0.0044 uM ml-1 | > 1.2 uM ml-1 | 0.0028 uM ml-1 | – | – | – |
| Cc1c(N)nc(N)nc1OCCOCP(=O)(O)O | > 0.15 uM ml-1 | 15 µM | > 0.15 uM ml-1 | > 1.2 uM ml-1 | > 1.2 uM ml-1 | 0.00043 uM ml-1 | 0.00031 uM ml-1 | > 1.2 uM ml-1 | 0.00022 uM ml-1 | 0.042 uM ml-1 | 0.018 | – |
| Nc1nc(N)n(CCOCP(=O)(O)O)c(=O)c1Cc1ccccc1 | > 0.15 uM ml-1 | > 300 µM | > 0.15 uM ml-1 | > 1.2 uM ml-1 | > 1.2 uM ml-1 | > 0.3 uM ml-1 | > 0.3 uM ml-1 | > 1.2 uM ml-1 | > 1.12 uM ml-1 | > 0.15 uM ml-1 | > 0.15 | – |
| Nc1ncnc2c1ncn2CCOCP(=O)(O)O [ADEFOVIR] | 0.1 uM ml-1 | 56 µM | 0.27 uM ml-1 | 0.024 uM ml-1 | > 0.17 uM ml-1 | 0.0033 uM ml-1 | 0.0066 uM ml-1 | 0.024 uM ml-1 | 0.0022 uM ml-1 | – | – | – |
| C=CCc1c(N)nc(N)n(CCOCP(=O)(O)O)c1=O | > 0.15 uM ml-1 | > 300 µM | > 0.15 uM ml-1 | 0.77 uM ml-1 | > 1.2 uM ml-1 | > 0.3 uM ml-1 | > 0.3 uM ml-1 | > 1.2 uM ml-1 | > 1.12 uM ml-1 | > 0.15 uM ml-1 | > 0.15 | – |
| Nc1nc(N)n(CCOCP(=O)(O)O)c(=O)c1CC(=O)O | > 0.15 uM ml-1 | > 300 µM | > 0.15 uM ml-1 | > 1.2 uM ml-1 | > 1.2 uM ml-1 | > 0.3 uM ml-1 | > 0.3 uM ml-1 | > 1.2 uM ml-1 | 0.082 uM ml-1 | > 0.15 uM ml-1 | > 0.15 | – |
| CCOC(=O)Cc1c(N)nc(N)n(CCOCP(=O)(O)O)c1=O | > 0.15 uM ml-1 | > 300 µM | > 0.15 uM ml-1 | > 1.2 uM ml-1 | > 1.2 uM ml-1 | > 0.3 uM ml-1 | 0.11 uM ml-1 | > 1.2 uM ml-1 | 0.011 uM ml-1 | > 0.15 uM ml-1 | > 0.15 | – |
| Nc1cc(OC[C@H](CO)OCP(=O)(O)O)nc(N)n1 | 0.13 uM ml-1 | 23 µM | 0.12 uM ml-1 | 0.017 uM ml-1 | 0.0065 uM ml-1 | > 0.014 uM ml-1 | 0.014 uM ml-1 | 0.0048 uM ml-1 | > 0.0027 uM ml-1 | 0.00024 uM ml-1 | 0.00017 | – |
| Nc1nc(N)c(Cc2ccccc2)c(OCCOCP(=O)(O)O)n1 | > 0.15 uM ml-1 | > 300 µM | > 0.15 uM ml-1 | – | > 1.2 uM ml-1 | > 0.3 uM ml-1 | > 0.3 uM ml-1 | > 1.2 uM ml-1 | > 1.12 uM ml-1 | > 0.15 uM ml-1 | > 0.15 | – |
| Nc1nc(N)n(CCOCP(=O)(O)O)c(=O)c1-c1ccccc1 | > 0.15 uM ml-1 | > 300 µM | > 0.15 uM ml-1 | > 1.2 uM ml-1 | > 1.2 uM ml-1 | > 0.3 uM ml-1 | > 0.3 uM ml-1 | > 1.2 uM ml-1 | > 1.12 uM ml-1 | > 0.15 uM ml-1 | > 0.15 | – |
| C[C@H](Cn1cnc2c(N)ncnc21)OCP(=O)(O)O [TENOFOVIR ANHYDROUS] | > 0.17 uM ml-1 | 410 µM | > 0.17 uM ml-1 | > 0.17 uM ml-1 | > 0.17 uM ml-1 | 0.0012 uM ml-1 | 0.0014 uM ml-1 | > 0.17 uM ml-1 | 0.0046 uM ml-1 | 0.17 uM ml-1 | – | – |
| Nc1nc(N)c(-c2ccccc2)c(OCCOCP(=O)(O)O)n1 | > 0.15 uM ml-1 | > 300 µM | > 0.15 uM ml-1 | > 1.2 uM ml-1 | > 1.2 uM ml-1 | > 0.3 uM ml-1 | > 0.3 uM ml-1 | > 1.2 uM ml-1 | > 1.12 uM ml-1 | > 0.15 uM ml-1 | > 0.15 | – |
| CCOC(=O)Cc1c(N)nc(N)nc1OCCOCP(=O)(O)O | > 0.15 uM ml-1 | > 300 µM | > 0.15 uM ml-1 | > 1.2 uM ml-1 | > 1.2 uM ml-1 | > 0.3 uM ml-1 | 0.078 uM ml-1 | > 1.2 uM ml-1 | 0.035 uM ml-1 | > 0.15 uM ml-1 | > 0.15 | – |
| Nc1nc(N)c(CC(=O)O)c(OCCOCP(=O)(O)O)n1 | > 0.15 uM ml-1 | > 300 µM | > 0.15 uM ml-1 | > 1.2 uM ml-1 | > 1.2 uM ml-1 | > 0.3 uM ml-1 | > 0.3 uM ml-1 | > 1.2 uM ml-1 | 0.046 uM ml-1 | > 0.15 uM ml-1 | > 0.15 | – |
| Nc1nc(N)c(C2CC2)c(OCCOCP(=O)(O)O)n1 | – | > 300 µM | – | – | – | > 0.3 uM ml-1 | > 0.3 uM ml-1 | – | > 1.12 uM ml-1 | – | – | > 1.2 uM ml-1 |
| C=CCc1c(N)nc(N)nc1OCCOCP(=O)(O)O | > 0.15 uM ml-1 | > 300 µM | > 0.15 uM ml-1 | 0.79 uM ml-1 | > 1.2 uM ml-1 | > 0.3 uM ml-1 | > 0.3 uM ml-1 | > 1.2 uM ml-1 | > 1.12 uM ml-1 | > 0.15 uM ml-1 | > 0.15 | – |
| Nc1nc(N)n(CCOCP(=O)(O)O)c(=O)c1C1CC1 | > 0.15 uM ml-1 | > 300 µM | – | > 1.2 uM ml-1 | > 1.2 uM ml-1 | > 0.3 uM ml-1 | > 0.3 uM ml-1 | > 1.2 uM ml-1 | > 1.12 uM ml-1 | > 0.15 uM ml-1 | – | – |
| Nc1nc(N)c(Br)c(OCCOCP(=O)(O)O)n1 | > 0.15 uM ml-1 | > 300 µM | – | 0.7 uM ml-1 | 0.7 uM ml-1 | 0.0073 uM ml-1 | 0.0095 uM ml-1 | 0.7 uM ml-1 | 0.007 uM ml-1 | > 0.15 uM ml-1 | – | – |
| Nc1cc(OCCOCP(=O)(O)O)nc(N)n1 | > 0.19 uM ml-1 | 42 µM | > 0.19 uM ml-1 | 0.033 uM ml-1 | 0.18 uM ml-1 | 0.003 uM ml-1 | 0.0016 uM ml-1 | 0.025 uM ml-1 | 0.00015 uM ml-1 | 0.0095 uM ml-1 | 0.0045 | – |
| Cc1c(N)nc(N)n(CCOCP(=O)(O)O)c1=O | > 0.15 uM ml-1 | > 300 µM | – | > 1.2 uM ml-1 | > 1.2 uM ml-1 | > 0.3 uM ml-1 | > 0.3 uM ml-1 | > 1.2 uM ml-1 | > 1.12 uM ml-1 | > 0.15 uM ml-1 | – | – |
| N#CCc1c(N)nc(N)n(CCOCP(=O)(O)O)c1=O | > 0.15 uM ml-1 | > 300 µM | > 0.15 uM ml-1 | > 1.2 uM ml-1 | > 1.2 uM ml-1 | > 0.3 uM ml-1 | > 0.3 uM ml-1 | > 1.2 uM ml-1 | 0.3 uM ml-1 | 0.084 uM ml-1 | > 0.15 | – |
| N#CCc1c(N)nc(N)nc1OCCOCP(=O)(O)O | > 0.15 uM ml-1 | > 300 µM | > 0.15 uM ml-1 | > 1.2 uM ml-1 | > 1.2 uM ml-1 | > 0.3 uM ml-1 | > 0.3 uM ml-1 | > 1.2 uM ml-1 | 0.3 uM ml-1 | 0.11 uM ml-1 | 0.14 | – |
